In ChEMBL document CHEMBL1156500, “Characterization of the metabolic activation of hepatitis C virus nucleoside inhibitor beta-D-2'-Deoxy-2'-fluoro-2'-C-methylcytidine (PSI-6130) and identification of a novel active 5'-triphosphate species” (J Biol Chem, 2007):
Each block holds one compound with its values, some of them ahead of it. The source made the active and inactive calls. The calls are words filed in the database; no cut-off is given here.

Columns and labels:
Hepatitis C virus [1] = experiment: Inhibition of RNA synthesis activity of […]; design: species or system Hepatitis C virus subtype 1b, Con1
Hepatitis C virus [2] = experiment: Inhibition of RNA synthesis activity of […] 1b Con1 replicase; design: species or system Hepatitis C virus subtype 1b
In short: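 Membrane-associated native replication complexes were isolated from 2209-23 replicon cells, with 20 μl reactions. One format used 2.5×10^6 cell equivalents for 60 min. The other used 3.1×10^6 cell equivalents for 90 min in 50 mM HEPES pH 7.5, 5 mM MgCl2, actinomycin D, 1 mM ATP/GTP/CTP, 0.4 μM [α-33P]UTP and a creatine phosphate regeneration system.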

Hepatitis C virus [3] = experiment: Antiviral activity against HCV 1b Con1 in 2209-23 cells after 72 hrs by luciferase based replicon assay; format: functional, organism-based, Hepacivirus hominis; settings: genotype 1b Con 1, 2209-23, 72 h
In short: (§1)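 Huh7-derived 2209-23 cells carrying a bicistronic genotype 1b Con1 subgenomic HCV replicon with a Renilla luciferase reporter of RNA replication. Cells were exposed to compound for 72 h, and dose-dependent reduction of luciferase activity was measured to give IC50.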

Hepatitis C virus [4] = experiment: Antiviral activity against HCV 1b Con1 in 2209-23 cells upto 100 uM after 72 hrs by luciferase based replicon assay; format: functional, organism-based; settings: Hepacivirus hominis, genotype 1b Con 1; in short: as §1

IC50 (Hepatitis C virus [1]; Hepatitis C virus, Con1): 0.52 µM
IC50 (Hepatitis C virus [2]): 1.19 µM
Compound: C[C@@]1(F)[C@H](O)[C@@H](COP(=O)(O)OP(=O)(O)OP(=O)(O)O)O[C@H]1n1ccc(=O)[nH]c1=O [GS-461203]
Ki (Hepatitis C virus [1]): 0.141 µM

IC50 (Hepatitis C virus [3]): > 100 µM
Compound: C[C@@]1(F)[C@H](O)[C@@H](CO)O[C@H]1n1ccc(=O)[nH]c1=O
Activity (Hepatitis C virus [4]): inactive

Compound: O=c1ccn([C@@H]2O[C@H](COP(=O)(O)OP(=O)(O)OP(=O)(O)O)[C@@H](O)[C@H]2O)c(=O)[nH]1
Km (Hepatitis C virus [1]; Hepatitis C virus subtype 1b, Con1): 0.37 µM
